# Assay: Toxicity liver stage against HepG2, at 10uM
# Type: cell-based
# Set-up: test concentration 10 uM, cell line HepG2-A16-CD81EGFP
# Conditions: human, HepG2-A16-CD81EGFP cells; read-out: INHIBITION
# In short: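 Uninfected HepG2-A16-CD81EGFP cells, 3 × 10^3 per well, 1536-well, plated on prespotted compound at 10 μM final, parasite-free screening media added to match infected plates; puromycin 10 μM positive, DMSO 0.5% negative; run in parallel with 48 h PbLuc assay at 37 °C, 5% CO2; viability by CellTiter-Glo luminescence, normalized to controls.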
row,Compound,cytotoxicity at 10 µM [%]
1,N#Cc1ccccc1NC(=O)c1ccc2c(c1)OCO2,-10.4
2,c1cc(-c2c[nH]c([C@@H]3COCCN3Cc3csnn3)n2)ccn1,3.07
3,CCNC(=O)NC[C@@H]1C=C(C)[C@H](CC(=O)NCCN(C)C)C[C@H]1C(C)C,2.43
4,CC(=O)c1cccc(S(=O)(=O)NCC(C)(O)c2cccs2)c1 (centres undefined),-17
5,O=S(=O)(C1CC1)N1CCO[C@@H]2CN(Cc3ccco3)C[C@@H]2C1,-140
6,CN(C)C(=O)CN1CCO[C@H]2CN(c3ccccn3)C[C@H]21,8.16
7,CCN1C(=O)CC(c2cnn(C)c2)C12CCN(C(=O)c1ccc[nH]1)CC2 (centres undefined),8.82
8,Cc1ccc(CN2CCC3(CCN(Cc4ccncc4)CC3)CC2)cc1,8.4
9,O=C(c1ccncc1)N1CCCn2nnc(Cn3cccn3)c2C1,6.01
10,COCc1ncn2c1CN(C(=O)c1cnc3ccccc3c1)CC2,-2.39
11,Cc1cccc(CNc2n[nH]c(C)n2)c1,-4.09
12,O=S1(=O)NC(c2ccnc(N3CCCC3)n2)=Nc2ccccc21,12.8
13,c1cnc(CC2CCN(c3cnccn3)CC2)cn1,4.44
14,CC(C)Oc1ccccc1CNC(=O)N(C)C(C)CS(C)(=O)=O (centres undefined),-48.4
15,O=C(NCC1CCOC1)c1cc(-c2ccccc2Cl)[nH]n1 (centres undefined),-3.11
16,Cc1ccc(C(=O)N2CCOCC2)cc1NCc1ccsc1,-6.96
17,CCC(C)(C)NC(=O)Cn1cc(C(N)=O)c(-c2ccccc2)n1,-6.84
18,COc1ccc(C)cc1CN(Cc1nc(C)c(C)o1)C1CCN(C)C1 (centres undefined),-3.41
19,CC(C)CC(NC(=O)c1ccn(C)c(=O)c1)c1cccs1 (centres undefined),1.67
20,Cc1cccc(C2(O)CCN(C(=O)c3ccc(N(C)C)cc3)CC2)c1C,-2.96
21,C=C(C)CN(CC)Cc1nc(C)no1,-15.8
22,CC(C)N(CCS(C)(=O)=O)Cc1csc(-c2ccccc2F)n1,-49.3

row,Compound,cytotoxicity at 10 µM [%]
1,CN(CC(F)(F)F)C(=O)C1CSCN1C(=O)OC(C)(C)C (centres undefined),-0.265
2,CNC(=O)[C@H]1C[C@@H]2CN(C(=O)c3ccncc3F)C[C@@H]2N1C,-111
3,Cc1csc(CN2C[C@@H]3CN(S(C)(=O)=O)CCO[C@@H]3C2)n1,-98.3
4,Cc1nn(C)c2nc(N(Cc3nccs3)C3CC3)sc12,-45.9
5,CCN1CCN(C(=O)c2ccc3c(c2)CCCN3)[C@H]2CS(=O)(=O)C[C@H]21,-57.8
6,Cc1cccc(=O)n1CCC(=O)N(C)Cc1cccc2ncccc12,0.66
7,CCn1cc(C(=O)NCc2cccnc2N(C)Cc2ccccc2)cn1,1.18
8,CC(C)[C@@H]1CN(CCOc2ccccc2)C[C@H]1NS(=O)(=O)N(C)C,-43
9,Cc1cc(C)nc(N2CC[C@@]3(O)CCN(S(=O)(=O)N(C)C)C[C@H]3C2)n1,3.5
10,CC(=O)c1cnc(NCCN2CCCC2)nc1C,-3.73
11,CCn1c(C2CCN(C(=O)c3ccc4cc[nH]c4c3)CC2)n[nH]c1=O,-18.5
12,COc1ccc(C(=O)N2CCC3(CCC(=O)N(C(C)C)C3)CC2)cc1C,-3.47
13,COc1cccc(C(C(=O)O)N2CCCN(C3CCCC3)CC2)c1OC (centres undefined),-11.3
14,Cn1c(CN2CCCC(Cn3cncn3)C2)nc2ccccc21 (centres undefined),-6.78
15,CCNC(=O)NC(=O)CN(CC(C)O)c1ccccc1 (centres undefined),1.32
16,CCc1[nH]ncc1C(=O)N1CCCC(n2nc(C)nc2C)C1 (centres undefined),-6.02
17,O=C(Cn1nc(-c2ccc(F)cc2)oc1=O)Nc1ccccc1,0.967
18,CC(C)c1cc(NC(=O)CN2CCc3cncnc3C2)on1,-8.83
19,c1csc(CN2CCc3ncnc(C4CCOC4)c3CC2)c1 (centres undefined),8.01
20,O=C1CCCN1Cc1nnc2n1CCN(Cc1ccoc1)CC2,2.72
21,CN(C)CCN1CCC2(CCCN(Cc3cccn3C)C2)C1=O (centres undefined),-114
22,Cc1cccc(CN2CC[C@@H]3[C@@H]2CCN3Cc2cccs2)n1,-117

# Reference: ChEMBL document CHEMBL4513216, “Probing the Open Global Health Chemical Diversity Library for Multistage-Active Starting Points for Next-Generation Antimalarials” (ACS Infect Dis, 2020)
